Tests used:
CD4+ T-cells = experiment: T-cell proliferation assay; format: cell-based, mouse; conditions: 1-MT 0.75 mM
Method in brief: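 CD4+ responder T cells from C3H mouse spleens (10^5/well, anti-CD3/CD28 bead-stimulated) were co-cultured 3 days with 5 × 10^4 mitomycin C-treated (40 µg/ml, 30 min) MCEC. The MCEC were untransfected or transfected with test peptide carrying IDO or GFP plasmid, with or without 0.75 mM final 1-methyl-dl-tryptophan. [3H]thymidine (1 µCi/well) was added and incorporation was counted 16 h later.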

MCEC [1] = experiment: Inhibitor studies: uptake of F complexes; format: cell-based; conditions: Mus musculus, read-out: reduction (inhibition) of uptake of F complexes
Method in brief: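 Mouse corneal endothelial cells (MCEC; DMEM, 10% FBS, full serum) were seeded at 2.2 × 10^5/well one day before. Complexes of test peptide with Cy5-labelled luciferase plasmid were formed in 10 mM phosphate buffer pH 7.0, added with inhibitor at non-toxic working levels, and incubated 3 h at 37°C. Cells were washed, trypsinised and read by flow cytometry (mean fluorescence, 10 000 gated cells), relative to vehicle (DMSO or water) = 100%.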

MCEC [2] = experiment: Inhibitor studies: luciferase gene expression mediated by F complexes; format: cell-based, mouse

In the case of Cn1cc(CC(N)C(=O)O)c2ccccc21 (racemic) [1-MT, 1-methyl-DL-tryptophan], the “effect on the inhibition of T-cell proliferation by IDO-transfected MCEC” value (CD4+ T-cells) is reported as “reversed”.
CCN(c1nc(N)c(C(=O)NC(=N)N)nc1Cl)C(C)C [EIPA, 5-(N-ethyl-N-isopropyl)amiloride] gave an inhibition at 25 µg/mL (MCEC [1]) of 32.9%.
CCCCC[C@@H](O)[C@H]1C(=O)O[C@H](C)[C@@H](O)/C=C/C=C/C=C/C=C/C=C(\C)[C@@H](O)C[C@H](O)C[C@H](O)C[C@H](O)C[C@H](O)C[C@H](O)C[C@@H]1O [Filipin, filipin III] gave an inhibition at 1 µg/mL (MCEC [1]) of 48.6%.
With C=C1[C@@H](C)[C@H]2[C@H](Cc3ccccc3)NC(=O)[C@]23[C@H](OC(C)=O)/C=C/[C@@](C)(O)C(=O)[C@@H](C)C/C=C/[C@H]3[C@@H]1O [cytochalasin, cytochalasin D] the inhibition at 5 µg/mL (MCEC [1]) was 58.5%.
O=C(N/N=C/c1ccc(O)c(O)c1)c1cc2ccccc2cc1O [dynasore] was tested, and the “toxicity during the longer incubation period used for gene expression assays” value (MCEC [2]; dynasore 6.8 µg/ml, MCEC) was “pronounced toxicity” and the inhibition at 6.8 µg/mL (MCEC [1]) was 64.7%.
COC(=O)Nc1nc2ccc(C(=O)c3cccs3)cc2[nH]1 [nocodazole] was tested, and the “increase of gene expression mediated by F complexes” value (MCEC [2]; nocodazole 4.5 µg/ml, N/P 20, luciferase 72 h later, relative to vehicle control) was 2.35 times and the inhibition at 4.5 µg/mL (MCEC [1]) was 58.2%.
